# KCNQ1 inh – blocks the human KCNQ1 potassium channel; CHO-K1 KCNQ1, FluxOR thallium flux fluorescence; hits give high values; 1.3% of 310,000 active; B-score at 10 µM;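 active = compounds whose thallium flux B-score, printed positive for inhibition, exceeds three library SD while starting fluorescence stays within three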;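 note: channel opened by potassium depolarization with thallium stimulus after 20 min compound exposure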
# KCNK9 block – blocks the human KCNK9 two-pore domain potassium channel; Q9NPC2; HEK293 KCNK9, FluxOR thallium flux fluorescence; hits give low values; B-score at 10 µM; 1.2% of 310,000 active;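 active = ratio B-score over 3 SD below the library mean, with starting fluorescence within 5 SD of its mean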;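 note: negative B-score means less thallium flux so channel inhibition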
# Kir21 inh – Kir2.1 (mouse) channel inhibition; P35561; HEK293-Kir2.1, FluxOR thallium flux fluorescence; hits give low values; B-score at 10 µM; 0.85% of 310,000 active;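 active = fluorescence ratio B-score at or below minus 3 SD of library scores, with starting-brightness B-score within 2 SD, cut at about -4.2 in these data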;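 note: channel flux triggered by added potassium and thallium sulfate stimulus; B-score of peak minus minimum fluorescence over baseline after thallium stimulus; more negative B-score means stronger Kir2.1 block with less thallium influx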
# KCNK3 block – human KCNK3 channel inhibition, primary screen; O14649; CHO-KCNK3 thallium flux, FluxOR fluorescence; hits give low values; B-score at 10 µM; 0.84% of 340,000 active;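 active = B-score under library mean minus 4 SD, starting fluorescence ratio at most library mean plus 5 SD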;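 note: more negative B-score means stronger inhibition of thallium flux through KCNK3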
# hERG rescue – hERG (human) protection from proarrhythmic block; activation (rescue from dofetilide block), less the hit threshold, % at 10 µM; AID 1511; CHO-hERG, FluxOR thallium flux, dofetilide IC70 present; 0.51% of 310,000 active; Q12809;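 active = activation above the mean of controls blocked by dofetilide plus 5 SD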;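 note: thallium influx through hERG after potassium depolarization seen as dye fluorescence rise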
# Target sequence (Q12809 whole entry, looked up): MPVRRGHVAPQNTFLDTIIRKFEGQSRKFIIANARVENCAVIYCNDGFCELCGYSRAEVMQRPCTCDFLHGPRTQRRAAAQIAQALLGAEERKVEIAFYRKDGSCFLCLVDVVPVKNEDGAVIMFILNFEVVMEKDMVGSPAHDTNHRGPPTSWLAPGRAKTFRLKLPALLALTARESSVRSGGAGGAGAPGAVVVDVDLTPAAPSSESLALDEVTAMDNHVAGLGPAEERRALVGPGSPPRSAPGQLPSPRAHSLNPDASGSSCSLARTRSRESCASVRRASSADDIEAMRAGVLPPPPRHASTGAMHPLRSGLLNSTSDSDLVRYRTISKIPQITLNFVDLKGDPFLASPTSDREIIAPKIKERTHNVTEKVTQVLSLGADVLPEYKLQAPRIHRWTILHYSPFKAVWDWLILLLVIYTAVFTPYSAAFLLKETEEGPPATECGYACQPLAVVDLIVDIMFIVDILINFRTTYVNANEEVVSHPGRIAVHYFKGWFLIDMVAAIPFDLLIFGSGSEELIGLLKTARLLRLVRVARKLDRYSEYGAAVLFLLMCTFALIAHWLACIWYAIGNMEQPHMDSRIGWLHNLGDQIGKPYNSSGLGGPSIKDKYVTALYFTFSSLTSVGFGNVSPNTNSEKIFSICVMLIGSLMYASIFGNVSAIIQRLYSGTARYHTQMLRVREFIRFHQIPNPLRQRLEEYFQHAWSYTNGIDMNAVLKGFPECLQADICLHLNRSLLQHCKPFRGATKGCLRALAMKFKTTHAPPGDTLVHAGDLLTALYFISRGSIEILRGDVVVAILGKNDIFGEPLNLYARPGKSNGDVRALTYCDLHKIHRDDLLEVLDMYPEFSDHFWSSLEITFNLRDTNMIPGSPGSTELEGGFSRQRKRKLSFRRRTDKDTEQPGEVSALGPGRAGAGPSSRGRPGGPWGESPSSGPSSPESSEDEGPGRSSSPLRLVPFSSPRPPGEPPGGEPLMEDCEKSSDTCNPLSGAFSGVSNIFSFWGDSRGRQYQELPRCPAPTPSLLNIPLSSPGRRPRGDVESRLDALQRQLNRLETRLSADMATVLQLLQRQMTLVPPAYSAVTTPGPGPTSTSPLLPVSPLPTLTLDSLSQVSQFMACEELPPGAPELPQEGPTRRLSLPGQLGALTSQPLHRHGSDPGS
# KCNQ1 pot – human KCNQ1 channel potentiation or activation; P51787; CHO-K1 KCNQ1, thallium flux FluxOR fluorescence; hits give high values; B-score at 10 µM; 0.35% of 310,000 active;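 active = fluorescence ratio B-score, a plate-corrected score, at least three library SD, with initial intensity B-score within 5 SD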
#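 Assay system: CHO-K1 cells stably expressing KCNQ1. Medium: assay buffer for compound exposure, DMSO matched across wells. Timing: 37 °C overnight plating, 90-min dark dye load, 20-min compound pretreatment. Signal: kinetic FluxOR fluorescence, 10 s baseline plus 110 s post-stimulus.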
# * hit, by the source's call; i = inactive; . = not tested or not shown. Hits are enriched below; roughly 3.7% of the tested compounds scored in any of these assays.
SMILES,KCNQ1 inh,KCNK9 block,Kir21 inh,KCNK3 block,hERG rescue,KCNQ1 pot
O=C(Nc1ccc(Cc2ccncc2)cc1)c1cccc([N+](=O)[O-])c1,i,i,-0.81,i,9.8*,i
CC(=O)c1c(OC(=O)c2ccc(C)cc2)c2ccccc2n1C,i,-7.24*,-0.41,i,-2.3,i
CC(C)(C)NC(=O)C(=O)NNC(=O)c1ccc(C(C)(C)C)cc1,i,i,-2.35,i,14.9*,20*
Cc1cccn2c(=O)c3cc(C(=O)N4c5ccccc5CC4C)n(C)c3nc12 (stereo unspecified),i,i,-0.59,i,9.2*,i
COc1cc2c(c(O)c1OC)-c1c(cc(OC)c(OC)c1O)[C@@H](OC(=O)c1ccccc1)[C@@](C)(O)[C@@H](C)[C@@H]2OC(C)=O,i,i,-0.22,.,4.7*,i
CCOc1ccc(OCC)c(-c2c(=O)n(OCc3ccc(C(C)(C)C)cc3)c3ccccc3[n+]2[O-])c1,i,i,-0.72,i,-15.8,i
Cc1ccn2c(NC(=O)C(C)(C)Oc3ccc(Cl)cc3)c(-c3cccs3)nc2c1,i,-7.39*,-0.83,i,-15.4,i
CCCCC[C@H](O)/C=C/C1C(=O)C=C[C@H]1C/C=C\CCCC(=O)OC (stereo partly specified),.,.,.,i,.,.
Cc1ccc(C(=O)NC(=S)N(C)C2CCCCC2)cc1Br,i,i,-0.29,i,1.8,16*
O=c1c(C=NCCN2CCNCC2)c(-c2ccccc2)[nH]n1-c1ccc([N+](=O)[O-])cc1,i,i,-5.44*,.,-18.0,i
COc1ccc(NC(=O)CN(c2ccc(OC)c(Cl)c2)S(=O)(=O)c2ccccc2)c(OC)c1,6*,i,-0.25,i,-1.2,i
NNC(=S)NC1CCCCCCCCCCC1,8*,i,-2,i,-18.4,i
CCOC(=O)C1=C(C)N=C2SCCC(=O)N2C1c1cc(Br)ccc1OC (stereo unspecified),i,i,-1.58,i,-4.7,i
COc1cccc(CNCCc2c[nH]c3ccccc23)c1OCc1ccccc1,i,i,-9.49*,i,-15.1,i
O=C(Nc1ncc([N+](=O)[O-])s1)c1cccc([N+](=O)[O-])c1,8*,i,-2.76,i,-24.9,i
Cc1ccc(S(=O)(=O)N(C)c2ccc(OCC(=O)Nc3nc(-c4ccccc4)cs3)cc2)cc1,i,-7.22*,0.16,i,-12.5,i
Brc1cc2c(cc1C1OCCCO1)OCO2,.,.,.,i,.,.
S=C(NCCC(c1ccccc1)c1ccccc1)Nc1ccc(Cl)cc1,9*,i,1.81,i,-6.3,i
CCCCc1nc2ccccc2c(N)c1CCC (tested in a mixture with another compound),i,i,-8.29*,i,-8.9,i
CCC/C=C1/CCCOC(C(=O)NCc2ccc(C)o2)(C(F)(F)F)C1 (stereo unspecified),.,.,.,i,.,.
CCCC(=O)NC(=S)Nc1ccc(S(=O)(=O)N2CCc3ccccc32)cc1,i,i,-0.41,i,-9.0,i
CCOc1ccc(NC(=O)CCC(=O)NNS(=O)(=O)c2ccccc2[N+](=O)[O-])cc1,i,i,0.01,i,-10.0,i
CCOC(=O)c1c(N/C=C(\C#N)c2nc(-c3ccc(OC(C)=O)cc3)cs2)sc2c1CCC2,.,.,.,i,.,.
CCCc1cc2c(cc1N(C)S(=O)(=O)c1ccccc1)OCO2,.,.,.,i,.,.
CCCOc1ccc(C(=O)NC(=S)NNC(=O)c2c(-c3ccccc3)noc2C)cc1,i,i,1.31,i,-12.3,15*
SMILES,KCNQ1 inh,KCNK9 block,Kir21 inh,KCNK3 block,hERG rescue,KCNQ1 pot
Cc1ccc(S(=O)(=O)N2CCOCC2)cc1C(=O)NC(C)CCc1ccccc1 (stereo unspecified),.,.,.,i,.,.
O=C(NC(=S)NCc1ccc(-c2nc3ccccc3s2)cc1)c1ccco1,i,i,0.18,i,5.5*,i
S=C(NCCNCc1ccccc1)NC1CCCCC1,i,-7.14*,2.14,.,-14.7,i
CC(C)NCCCCOc1ccccc1-c1ccccc1,i,i,-5.64*,.,-1.8,i
O=C(CNC(=O)c1ccccc1C(F)(F)F)N/N=C/c1cccs1,i,i,2.23,i,-6.8,i
Cc1ccccc1CC(=O)Nc1cccnc1,i,i,1.25,i,-3.9,i
C[C@H](CO)N1C[C@H](C)[C@@H](CN(C)S(C)(=O)=O)Oc2c(NC(=O)Nc3ccccc3)cccc2C1=O,.,.,.,i,.,.
O=S(=O)(c1ccc2c(c1)OCCO2)N1CCN(c2ncnc3sccc23)CC1,6*,i,1.4,i,-13.5,i
CN(CC(=O)Nc1ccccc1Cl)C(=O)CSc1nnc(-c2ccco2)n1C,.,.,.,i,.,.
Cc1ccccc1OCCC(=O)Nc1ccc(Cl)cc1F,i,i,0.07,i,-9.3,i
CCCCN(CCCC)C(=O)c1cc(Cl)ccc1[N+](=O)[O-],i,i,-6.97*,i,-11.0,i
O=C(CCC1CCCN(C(=O)c2ccc3c(c2)OCO3)C1)N1CCN(c2ccccn2)CC1 (stereo unspecified),i,i,-0.35,i,3.0,i
COc1cc2c(cc1OC)CN(C(=O)c1cccc(S(=O)(=O)N3CCc4ccccc43)c1)CC2,.,.,.,i,.,.
CC(C)(C)OC(=O)COc1cc(OCC(=O)OC(C)(C)C)c2c(=O)cc(-c3ccccc3)oc2c1,.,.,.,-9.11*,.,.
O=C(NCc1ccco1)c1cc2sccc2n1Cc1ccccc1,i,-6.94*,-0.47,i,-7.1,i
Cc1sc2ncnc(N3CCC(C(=O)N(C)CC(=O)Nc4ccc(Cl)c(C(F)(F)F)c4)CC3)c2c1C,9*,i,1.4,i,-14.4,i
O=C1ON=C(c2ccc(Cl)c([N+](=O)[O-])c2)/C1=C/c1cccc([N+](=O)[O-])c1O,.,.,.,i,.,.
Cc1ccc2oc(C(=O)N(Cc3ccccc3)C3CCS(=O)(=O)C3)c(C)c2c1 (stereo unspecified),i,i,5.92e-16,i,0.0,i
C[C@@H](NC(=O)Cn1ccc(N)nc1=O)c1cccc2ccccc12,.,.,.,i,.,.
COc1ccc(CNc2nc3ccccc3n2CCN2CCCCC2)cc1,i,i,-2.3,i,-11.2,i
Cc1ccc(N2C(=O)c3ccccc3NC2(C(=O)O)c2ccccc2)cc1Cl (stereo unspecified),i,i,-1.7,i,-3.9,i
C/C(=N\N=C(c1ccccc1)c1ccccc1)c1cccs1,6*,i,0.01,i,-12.1,i
COc1ccc(-c2nc(-c3ccccc3)c(-c3cc([N+](=O)[O-])ccc3C)[nH]2)cc1O,7*,-10.3*,1.43,i,-4.9,i
CCOc1ccccc1OCCOCCN1CCN(Cc2ccccc2)CC1,i,i,-2.82,i,-5.2,i
COC(=O)C[C@H]1c2cc(C(F)(F)F)ccc2S(=O)(=O)N1Cc1ccccc1,i,i,-0.5,i,-11.2,i
